Test results as given in ChEMBL document CHEMBL1133340, “Design, synthesis, and structure-activity relationship studies of ATP analogues as DNA gyrase inhibitors” (2000).
In brackets after ≈: the same amount, converted by molar mass.

Tests used:
[1] = target: T1, DNA gyrase (Escherichia coli) (UniProt P0AES6+P0AES4); assay: Maximum non-effective concentration against in vitro Escherichia coli DNA gyrase supercoiling activity was determined by coupled spectrophotometric ATPase assay; assay type: protein-complex assay
Outline: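 E. coli DNA gyrase ATPase activity measured in a coupled spectrophotometric system with pyruvate kinase and lactate dehydrogenase, following NADH disappearance as ATP is consumed; supercoiling assay used for validation. Value reported as maximum non-effective concentration (MNEC), the highest inhibitor concentration showing no gyrase inhibition.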

[2] = target: T1, DNA gyrase (Escherichia coli)
Staphylococcus aureus [3] = assay: Compound was tested in vitro for antibacterial activity against Staphylococcus aureus Smith QR-54; assay type: functional
Outline: (§1)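 MIC by 2-fold agar dilution on Mueller-Hinton agar, inoculum 10⁴ CFU per spot.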

[4] = tested on: Staphylococcus epidermidis; assay: Compound was tested in vitro for antibacterial activity against Staphylococcus epidermidis ATCC 14990; assay type: functional; outline: as §1
Staphylococcus aureus [5] = assay: Compound was tested in vitro for antibacterial activity against Staphylococcus aureus H19982; assay type: functional; outline: as §1
Streptococcus pyogenes = assay: Compound was tested in vitro for antibacterial activity against Streptococcus pyogenes beta15; assay type: functional; outline: as §1
Enterococcus faecium = assay: Compound was tested in vitro for antibacterial activity against Enterococcus faecium vanA E23-8; assay type: functional; outline: as §1
Staphylococcus aureus [6] = assay: Compound was tested in vitro for antibacterial activity against Staphylococcus aureus Smith; assay type: functional; outline: as §1
Staphylococcus aureus [7] = assay: Compound was tested in vitro for antibacterial activity against Staphylococcus aureus Coum-R; assay type: functional; outline: as §1
Staphylococcus aureus [8] = assay: Compound was tested in vitro for antibacterial activity against Staphylococcus aureus ATCC 25923; assay type: functional; outline: as §1
Staphylococcus aureus [9] = assay: Compound was tested in vitro for antibacterial activity against Staphylococcus aureus NovoR; assay type: functional; outline: as §1

**Q.** `CCc1nn(-c2cc(Cl)cc(Cl)c2)c2nc(Oc3ccc4c(N(C)C)cc(=O)oc4c3)nc(N)c12` was tested. Which MNEC [1] did it give?
**A.** 125 µg/mL

**Q.** How did the MNEC [1] turn out when `CCOC(=O)c1cccc(Oc2nc(N)c3c(C)nn(-c4cc(Cl)cc(Cl)c4)c3n2)c1` was run?
**A.** 63 µg/mL

**Q.** For `Cc1ccc(Oc2nc(N)c3c(C)nn(-c4cc(Cl)cc(Cl)c4)c3n2)cn1`, which MNEC [1] is on record?
**A.** 125 µg/mL

**Q.** Which MNEC [2] does the source give for `CCc1nn(-c2cccc(F)c2)c2nc(Oc3ccc4c(O)cc(=O)oc4c3)nc(N)c12` here?
**A.** 1 µg/mL

**Q.** `CCNc1nc(Sc2cccc(C(=O)O)c2)nc2c1c(CC)nn2-c1cc(Cl)cc(Cl)c1` was tested. Which MNEC [2] did it give?
**A.** 8 µg/mL

**Q.** With `CCCCNC(=O)Nc1c(O)oc2cc(Oc3nc(N)c4c(CC)nn(-c5cc(Cl)cc(Cl)c5)c4n3)ccc2c1=O` as the compound, how does the MNEC [2] read?
**A.** 0.5 µg/mL

**Q.** What about the MIC (Staphylococcus aureus [3]) of the same compound?
**A.** 2 µg/mL (≈ 3.34 µM)

**Q.** What about the MIC [4] of the same compound?
**A.** 4 µg/mL (≈ 6.68 µM)

**Q.** What about the MIC (Staphylococcus aureus [5]) of the same compound?
**A.** 4 µg/mL (≈ 6.68 µM)

**Q.** What about the MIC (Streptococcus pyogenes) of the same compound?
**A.** 2 µg/mL (≈ 3.34 µM)

**Q.** And the MIC (Enterococcus faecium)?
**A.** 16 µg/mL (≈ 26.7 µM)

**Q.** And the MIC (Staphylococcus aureus [6])?
**A.** 8 µg/mL (≈ 13.4 µM)

**Q.** And the MIC (Staphylococcus aureus [7])?
**A.** 8 µg/mL (≈ 13.4 µM)

**Q.** And the MIC (Staphylococcus aureus [8])?
**A.** 4 µg/mL (≈ 6.68 µM)

**Q.** And the MIC (Staphylococcus aureus [9])?
**A.** 8 µg/mL (≈ 13.4 µM)

**Q.** How did the MNEC [2] turn out when `Nc1nc(Sc2cccc(C(=O)O)c2)nc2c1cnn2-c1cc(Cl)cc(Cl)c1` was run?
**A.** 1 µg/mL

**Q.** With `Cc1ccc(Oc2nc(N)c3cnn(-c4cc(Cl)cc(Cl)c4)c3n2)cn1` as the compound, how does the MNEC [2] read?
**A.** > 125 µg/mL

**Q.** Which MNEC [2] does the source give for `Cc1nn2c(N)nc(Sc3cccc(C(=O)O)c3)nc2c1C#N` here?
**A.** 0.5 µg/mL

**Q.** With `CCOC(=O)c1cccc(Oc2nc(N)c3cnn(-c4cc(Cl)cc(Cl)c4)c3n2)c1` as the compound, how does the MNEC [1] read?
**A.** 125 µg/mL

**Q.** `CCc1nn(-c2cc(Cl)cc(Cl)c2)c2nc(Oc3ccc4c(O)cc(=O)oc4c3)nc(N)c12` was tested. Which MNEC [2] did it give?
**A.** 0.06 µg/mL

**Q.** How did the MNEC [2] turn out when `CCc1nn(-c2cccc(F)c2)c2nc(Sc3cccc(C(=O)O)c3)nc(N)c12` was run?
**A.** 8 µg/mL

**Q.** For `Cc1nn(-c2cc(Cl)cc(Cl)c2)c2nc(Sc3cccc(C(=O)O)c3)nc(N)c12`, which MNEC [2] is on record?
**A.** 1 µg/mL

**Q.** How did the MNEC [2] turn out when `CCc1nn(-c2cc(Cl)cc(Cl)c2)c2nc(Oc3ccc(C)nc3)nc(N)c12` was run?
**A.** > 16 µg/mL

**Q.** And the MNEC [1]?
**A.** < 16 µg/mL

**Q.** Which MNEC [2] does the source give for `CCc1nn(-c2cc(Cl)cc(Cl)c2)c2nc(Oc3ccc4c(O)cc(=O)oc4c3)nc(NC3CC3)c12` here?
**A.** 4 µg/mL

**Q.** Which results are given for `Nc1nc(Sc2cccc(C(=O)O)c2)nc2c(-c3ccc(Cl)c(Cl)c3)cnn12`?
**A.** MNEC [2]: 1 µg/mL; MIC (Staphylococcus aureus [3]): > 32 µg/mL; MIC [4]: 4 µg/mL (≈ 9.25 µM); MIC (Staphylococcus aureus [5]): > 32 µg/mL; MIC (Streptococcus pyogenes): 0.5 µg/mL (≈ 1.16 µM); MIC (Enterococcus faecium): 32 µg/mL (≈ 74 µM); MIC (Staphylococcus aureus [6]): > 32 µg/mL; MIC (Staphylococcus aureus [7]): > 32 µg/mL; MIC (Staphylococcus aureus [8]): > 32 µg/mL; MIC (Staphylococcus aureus [9]): > 32 µg/mL

**Q.** For `Cc1ccc(Oc2nc(N)n3ncc(-c4ccc(Cl)c(Cl)c4)c3n2)cn1`, which MNEC [2] is on record?
**A.** > 63 µg/mL

**Q.** And the MNEC [1]?
**A.** < 16 µg/mL

**Q.** What does the source list for `CCc1nn(-c2cc(Cl)cc(Cl)c2)c2nc(Sc3cccc(C(=O)O)c3)nc(N)c12`?
**A.** MNEC [2]: 0.25 µg/mL; MIC (Staphylococcus aureus [3]): 2 µg/mL (≈ 4.34 µM); MIC [4]: 0.5 µg/mL (≈ 1.09 µM); MIC (Staphylococcus aureus [5]): 4 µg/mL (≈ 8.69 µM); MIC (Enterococcus faecium): > 32 µg/mL; MIC (Staphylococcus aureus [6]): 16 µg/mL (≈ 34.8 µM); MIC (Staphylococcus aureus [7]): 32 µg/mL (≈ 69.5 µM); MIC (Staphylococcus aureus [8]): 16 µg/mL (≈ 34.8 µM); MIC (Staphylococcus aureus [9]): 32 µg/mL (≈ 69.5 µM)

**Q.** `CCc1nn(-c2cc(Cl)cc(Cl)c2)c2nc(Sc3cccc(C(=O)O)c3)nc(NC3CC3)c12` was tested. Which MNEC [2] did it give?
**A.** 8 µg/mL

**Q.** What does the source list for `CO[C@@H]1[C@@H](OC(N)=O)[C@@H](O)[C@H](Oc2ccc3c(O)c(NC(=O)c4ccc(O)c(CC=C(C)C)c4)c(=O)oc3c2C)OC1(C)C` [NOVOBIOCIN]?
**A.** MIC (Staphylococcus aureus [3]): 8 µg/mL (≈ 13.1 µM); MIC [4]: 0.12 µg/mL (≈ 0.196 µM); MIC (Staphylococcus aureus [5]): 0.25 µg/mL (≈ 0.408 µM); MIC (Streptococcus pyogenes): 2 µg/mL (≈ 3.26 µM); MIC (Enterococcus faecium): 8 µg/mL (≈ 13.1 µM); MIC (Staphylococcus aureus [6]): 0.25 µg/mL (≈ 0.408 µM); MIC (Staphylococcus aureus [7]): 16 µg/mL (≈ 26.1 µM); MIC (Staphylococcus aureus [8]): 0.25 µg/mL (≈ 0.408 µM); MIC (Staphylococcus aureus [9]): 8 µg/mL (≈ 13.1 µM)

**Q.** `Nc1nc(Oc2ccc3c(O)cc(=O)oc3c2)nc2c1cnn2-c1cc(Cl)cc(Cl)c1` was tested. Which MNEC [2] did it give?
**A.** 0.5 µg/mL

**Q.** For `CCc1nn(-c2cc(Cl)cc(Cl)c2)c2nc(Oc3ccc4c(O)c(NC(C)=O)c(=O)oc4c3)nc(N)c12`, which MNEC [2] is on record?
**A.** 0.5 µg/mL

**Q.** And the MIC (Staphylococcus aureus [3])?
**A.** 8 µg/mL (≈ 14.8 µM)

**Q.** And the MIC [4]?
**A.** 4 µg/mL (≈ 7.39 µM)

**Q.** What about the MIC (Staphylococcus aureus [5]) of the same compound?
**A.** 4 µg/mL (≈ 7.39 µM)

**Q.** What about the MIC (Streptococcus pyogenes) of the same compound?
**A.** 1 µg/mL (≈ 1.85 µM)

**Q.** And the MIC (Enterococcus faecium)?
**A.** > 32 µg/mL

**Q.** What about the MIC (Staphylococcus aureus [6]) of the same compound?
**A.** 8 µg/mL (≈ 14.8 µM)

**Q.** What about the MIC (Staphylococcus aureus [7]) of the same compound?
**A.** 16 µg/mL (≈ 29.6 µM)

**Q.** And the MIC (Staphylococcus aureus [8])?
**A.** 16 µg/mL (≈ 29.6 µM)

**Q.** What about the MIC (Staphylococcus aureus [9]) of the same compound?
**A.** 16 µg/mL (≈ 29.6 µM)

**Q.** For `Cc1nn2c(N)nc(Oc3ccc4c(O)cc(=O)oc4c3)nc2c1C#N`, which MNEC [2] is on record?
**A.** 8 µg/mL

**Q.** Which MNEC [1] does the source give for `CCOC(=O)c1cccc(Oc2nc(N)c3c(CC)nn(-c4cc(Cl)cc(Cl)c4)c3n2)c1` here?
**A.** 125 µg/mL

**Q.** With `CCc1nn(-c2cc(Cl)cc(Cl)c2)c2nc(Oc3ccc4c(O)c(C(C)=O)c(=O)oc4c3)nc(N)c12` as the compound, how does the MNEC [2] read?
**A.** 2 µg/mL

**Q.** For `CCc1nn(-c2cc(Cl)cc(Cl)c2)c2nc(Oc3ccc4c(C)cc(=O)oc4c3)nc(N)c12`, which MNEC [1] is on record?
**A.** > 125 µg/mL

**Q.** For `COc1ccc(-c2cnn3c(N)nc(Oc4ccc5c(O)cc(=O)oc5c4)nc23)cc1OC`, which MNEC [2] is on record?
**A.** 0.1 µg/mL

**Q.** `Cc1nn(-c2cc(Cl)cc(Cl)c2)c2nc(Oc3ccc4c(O)cc(=O)oc4c3)nc(N)c12` was tested. Which MNEC [2] did it give?
**A.** 0.25 µg/mL

**Q.** Which MNEC [2] does the source give for `CCOC(=O)c1c(O)oc2cc(Oc3nc(N)c4c(CC)nn(-c5cc(Cl)cc(Cl)c5)c4n3)ccc2c1=O` here?
**A.** 2 µg/mL
